From PubChem
OX1R antag-1 = OX1R (human) antagonism; O43613; OX1R-expressing cells, FRET antagonist read-out; inhibition, % at 6.6 µM; actives 1.8% (n = 330,000); in the data active means inhibition mostly above about 38%, no sharp cut-off; inactive means mostly below about 40%
Target sequence (O43613 whole entry, looked up): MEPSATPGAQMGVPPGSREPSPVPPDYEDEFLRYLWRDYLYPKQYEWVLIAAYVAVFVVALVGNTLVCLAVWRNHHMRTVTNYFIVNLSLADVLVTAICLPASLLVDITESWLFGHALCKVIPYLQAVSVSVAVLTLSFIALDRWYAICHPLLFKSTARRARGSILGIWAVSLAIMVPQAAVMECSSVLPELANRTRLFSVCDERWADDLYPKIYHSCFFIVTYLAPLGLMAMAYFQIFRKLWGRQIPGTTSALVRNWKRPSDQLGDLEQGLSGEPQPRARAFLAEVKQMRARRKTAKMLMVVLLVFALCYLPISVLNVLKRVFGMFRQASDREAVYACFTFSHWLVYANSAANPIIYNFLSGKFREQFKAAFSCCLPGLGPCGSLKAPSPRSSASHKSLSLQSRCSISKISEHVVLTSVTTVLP
OX1R antag-2 = human HCRTR1 antagonism | O43613 | CHO/OX1R cells, Fluo-8 calcium fluorescence, orexin A | inhibition, % at 5 µM | actives 0.43% (n = 330,000);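 active means inhibition above its plate's threshold, mean inhibition of all tested compounds on the plate plus 3 SD, cut at about 37% in these data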
TAAR1 antagonist = human TAAR1 antagonism | CHO RD-HGA16 TAAR1, Fluo-8 calcium fluorescence, antagonist | inhibition, % at 3 µM | actives 1.5% (n = 360,000);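 active means inhibition above a per-plate cutoff, the mean inhibition of test compounds on that plate plus 3 SD, cut at about 49% in these data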
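System: RD-HGA16 CHO cells with stable hTAAR1 and Gα16 | Probe or stimulus: EC80 β-phenethylamine stimulus | Dosing: 3 µM, single point | Times: Dye loading 75 min at 37 °C, then 30 min room temperature | Measured by: Fluo-8 calcium-sensitive fluorescence | Read-out basis: % inhibition of agonist calcium response | Replicates: n of 1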
TAAR1 ag = human TAAR1 agonism | activation, % at 3 µM | actives 0.99% (n = 360,000) | AID 624467 | CHO RD-HGA16 TAAR1, Fluo-8 calcium fluorescence; vehicle wells 0%, saturating PEA agonist 100% | Q96RJ0;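 active means activation above the mean activation of all test compounds in the run plus 3 SD, cut at about 38% in these data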
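test system = CHO RD-HGA16 cells carrying human TAAR1 plus Gα16 | schedule = 17-24 h seeding, 75 min 37 °C dye, 30 min RT | compound dosing = 3 µM single concentration | control set = DMSO and PEA EC100 | replicates = n 1 | signal = Fluo-8 fluorescence, 5 s baseline then 140 s kinetic read | measure = percent activation vs PEA EC100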
CHO parental Ca = counter-screen: ATP calcium response change in parental CHO cells | parental CHO-K1, ATP-induced calcium, Fluo-8 fluorescence | inhibition, % at 5.6 µM | actives 0.63% (n = 330,000) | AID 463079;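 active means inhibition above that plate's mean sample inhibition plus 3 SD, cut at about 26% in these data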
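Measured by: calcium-sensitive Fluo-8 fluorescence / Test system: CHO parental line / Controls: ATP-challenged DMSO wells low, unchallenged DMSO wells high / Measure: % inhibition / Compound: single nominal dose of 5.6 µM per compound / Replicates: single well per compound, no replicates / Reagent: ATP as calcium-mobilizing challenge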
GPR7 antagonist = human neuropeptides B/W receptor 1 antagonism | GPR7-expressing cells, fluorescence antagonist assay | P48145 | actives 1.1% (n = 290,000) | inhibition, % at 4.4 µM; in the data active means inhibition above about 16%, passing the limit was not always enough;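 further: cells stimulated with the agonist NPW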
OX1R HTRF conf = confirmation of human orexin 1 receptor antagonists, HTRF format; OX1R-expressing cells, HTRF antagonist assay; actives 49% (n = 1,800); shares compounds with OX1R antag-1; inhibition, % at 6.6 µM; in the data active means inhibition above about 55%;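 further: CHO cells expressing OX1R stimulated with orexin A at about EC80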
CHO-K1 HTRF cnt = counter-screen for OX1R antagonists: effect in parental CHO-K1 cells. actives 48% (n = 1,800). HTRF counterscreen. inhibition, % at 6.6 µM. shares compounds with OX1R antag-1; in the data active means inhibition above about 17%
Of the large screens only hits and unclear results are named; the others gave an inactive call (follow-up assays come after a bar, where shown). A selection: hits, their analogues and other compounds. The true share with any hit is near 4.6%.

C[C@@H]1CN([C@@H](C)CO)C(=O)CCCn2nncc2CO[C@@H]1CN(C)C(=O)C1CCCCC1	none (no result: OX1R antag-1, OX1R antag-2, CHO parental Ca, GPR7 antagonist)
CC/C(C)=N/NC(=O)c1[nH]c2ccc(C)cc2c1-c1ccccc1	OX1R antag-1 93 | OX1R HTRF conf inactive | CHO-K1 HTRF cnt inactive
Cc1ccc[n+](CC(=O)Nc2cc(C(F)(F)F)ccc2Cl)c1	none
CC(C)C[C@H](NC(=O)c1ccccn1)C(=O)N1CCC[C@H]1C(=O)NCc1ccccc1	none (no result: OX1R antag-1, OX1R antag-2, CHO parental Ca, GPR7 antagonist)
CC(=O)Nc1ccc2oc(-c3ccccc3Br)nc2c1	OX1R antag-1 78 | OX1R HTRF conf inactive | CHO-K1 HTRF cnt inactive
COC(=O)c1cc2c(c3c4cc(OC)ccc4n(C(=O)c4ccccc4)c13)C(=O)N(C1CCCCC1)C2	none (no result: OX1R antag-1, OX1R antag-2, CHO parental Ca, GPR7 antagonist)
COc1ccccc1C(=O)NCC(=O)N=Nc1c(O)n(C(C)C)c2ccccc12	OX1R antag-1 93 | OX1R HTRF conf 76 | CHO-K1 HTRF cnt inactive
CCOc1cc(/C=C\c2nc(O)c([N+](=O)[O-])c(=O)[nH]2)ccc1OC(C)C	none
COCC(C)NC(=O)c1ccc2c(c1)S(=O)(=O)c1ccccc1C2=O (configuration not stated)	OX1R antag-1 109 | OX1R HTRF conf inactive | CHO-K1 HTRF cnt 55
CS(=O)(=O)c1ccc(S(=O)CC(=O)Oc2ccc(Cl)cc2)c([N+](=O)[O-])c1 (configuration not stated)	OX1R antag-1 116 (no result: TAAR1 antagonist, TAAR1 ag) | OX1R HTRF conf inactive | CHO-K1 HTRF cnt 38
CC(C)C[C@H](NC(=O)N1CC(=O)Nc2ccccc21)C(=O)N[C@@H](Cc1c[nH]c2ccccc12)C(=O)O	OX1R antag-1 82 | OX1R HTRF conf inactive | CHO-K1 HTRF cnt inactive
Nc1c(-c2ccccc2)c(CN2CCOCC2)nn1-c1cccc([N+](=O)[O-])c1	OX1R antag-1 85 | OX1R HTRF conf inactive | CHO-K1 HTRF cnt 29
CN1CN=C(NS(=O)(=O)c2ccc([N+](=O)[O-])cc2)NC1	OX1R antag-1 83 | OX1R HTRF conf inactive | CHO-K1 HTRF cnt 30
C=CCc1cccc(CNn2cnnc2)c1O	none
COc1ccccc1NC1=C(Cl)C(=O)N(c2ccccc2)C1=O	none
Clc1ccccc1C1CC(c2ccccc2)Nc2ncnn21 (configuration not stated)	OX1R antag-1 79 | OX1R HTRF conf inactive | CHO-K1 HTRF cnt inactive
O=C(CCS(=O)(=O)c1cccc2nonc12)N1CCOCC1	OX1R antag-1 99 | OX1R HTRF conf inactive | CHO-K1 HTRF cnt 69
Cc1ncc(CO)c2cc(C(N)=O)c(=Nc3ccccc3)oc12	OX1R antag-1 150 | OX1R HTRF conf inactive | CHO-K1 HTRF cnt 42
O=c1[nH]cnc2nc(-c3ccccc3)c(-c3ccccc3)nc12	OX1R antag-1 129 | OX1R HTRF conf inactive | CHO-K1 HTRF cnt 23
CC1(C(=O)NS(=O)(=O)c2ccc(F)cc2F)CCN1C(=O)CCc1ccc(Cl)cc1Cl (configuration not stated)	none (no result: OX1R antag-1, OX1R antag-2, CHO parental Ca, GPR7 antagonist)
CNC(=O)c1cc2c(=O)n3cc(C)ccc3nc2n(C(C)C)c1=N	OX1R antag-1 145 | OX1R HTRF conf inactive | CHO-K1 HTRF cnt 71
CCNS(=O)(=O)c1ccc(S(=O)(=O)N(Cc2ccccn2)C2CCCCC2)cc1	none
S=c1[nH]nc(Cc2sc(-c3ccccc3)nc2-c2ccccc2)o1	OX1R antag-1 78 | OX1R HTRF conf inactive | CHO-K1 HTRF cnt 22
COc1ccccc1N1CCN(C(=O)Cc2c(C(=O)O)[nH]c3ccc(Cl)cc23)CC1	none
CC(C(=O)NCc1ccccc1)n1c(-c2ccc3c(c2)CCO3)nc2ccccc21 (configuration not stated)	none (no result: OX1R antag-1, OX1R antag-2, CHO parental Ca, GPR7 antagonist)
C[C@@H]1CN([C@H](C)CO)S(=O)(=O)c2ccc(Br)cc2O[C@@H]1CN(C)Cc1ccc(-c2ccccc2)cc1	none (no result: OX1R antag-1, OX1R antag-2, CHO parental Ca, GPR7 antagonist)
c1ccc(CCn2c(SCc3ccccc3)nnc2-c2ccncc2)cc1	OX1R antag-1 101 | OX1R HTRF conf inactive | CHO-K1 HTRF cnt inactive
CC(C)OCC(O)CN1CCC(Cc2ccccc2)CC1 (configuration not stated)	none
